pEC50, pIC50, pKd: −log10 of the molar value. Calls of active or inactive are those of the source. The rule behind the calls is not given here.
Legend:
[1] = Inhibition of Plasmodium falciparum NDH2 D171R mutant expressed in Escherichia coli DH5alpha competent cells using NADH and ubiquinone-1 as substrate by spectrophotometric analysis
Method in brief: (§1)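 Recombinant PfNDH2 point or double mutants assayed spectrophotometrically at 25 °C. Buffer: 50 mM MOPS pH 7.0, 150 mM NaCl, 1 mM EDTA, 0.01% Triton X-100. Substrates 50 µM NADH and 30 µM ubiquinone-1, with 0.5 nM enzyme and selected inhibitor concentrations.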

[2] = Inhibition of Plasmodium falciparum NDH2 Y475R mutant expressed in Escherichia coli DH5alpha competent cells using NADH and ubiquinone-1 as substrate by spectrophotometric analysis; method in brief: as §1
[3] = Binding affinity to Plasmodium falciparum NDH2 expressed in Escherichia coli BL21 assessed as NADH Kd by SPR assay (reference value: 5.22 uM)
Plasmodium falciparum [4] = experiment: Antimalarial activity against chloroquine/quinine/sulfadoxine-pyrimethamine/amodiaquine-resistant asexual blood stage Plasmodium falciparum PC26 after 72 hrs by SYBR green-based fluorometric analysis; assay type: functional; conditions: PC26, 72 h
Method in brief: (§2)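 Mid-ring-stage cultures (~6-10 h post-invasion) at 1% parasitemia and 2% hematocrit, in triplicate. Twofold serial dilutions from a top concentration of 100 nM. Incubated 72 h at 37 °C under 5% CO2/5% O2/90% N2. Lysis buffer containing 5×SYBR Green I added, 20 min in the dark, fluorescence read at ex 485/em 538 nm. EC50 derived.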

Plasmodium falciparum [5] = experiment: Antimalarial activity against multi drug-resistant asexual blood stage Plasmodium falciparum Fab9 after 72 hrs by SYBR green-based fluorometric analysis; assay type: functional; conditions: Fab9, 72 h; method in brief: as §2
Plasmodium falciparum [6] = experiment: Antimalarial activity against multi drug-resistant asexual blood stage Plasmodium falciparum D10 after 72 hrs by SYBR green-based fluorometric analysis; assay type: functional; conditions: D10, 72 h; method in brief: as §2
Plasmodium falciparum [7] = experiment: Antimalarial activity against dihydroartemisinin-resistant asexual blood stage Plasmodium falciparum 803 after 72 hrs by SYBR green-based fluorometric analysis; assay type: functional; conditions: Plasmodium falciparum, 803, 72 h; method in brief: as §2
Plasmodium falciparum [8] = experiment: Antimalarial activity against quinine-resistant asexual blood stage Plasmodium falciparum C2A after 72 hrs by SYBR green-based fluorometric analysis; assay type: functional; method in brief: as §2
Plasmodium falciparum [9] = experiment: Antimalarial activity against […] asexual blood stage Plasmodium falciparum 3D7 after 72 hrs by SYBR green-based fluorometric analysis; assay type: functional; conditions: 3D7, 72 h; method in brief: as §2
Plasmodium falciparum [10] = experiment: Antimalarial activity against chloroquine/quinine/sulfadoxine-pyrimethamine/amodiaquine-resistant asexual blood stage Plasmodium falciparum Dd2 assessed as reduction in parasite recrudescence at 10 times EC50 for 72 hrs measured after 28 days post invasion by Giemsa staining-based light microscopic analysis; assay type: functional
Method in brief: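 Parasite cultures exposed for 72 h to 10× EC50 of inhibitor. Drug then removed and cultures maintained for 28 days post treatment. Recrudescence monitored by microscopy.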

Plasmodium falciparum [11] = experiment: Antimalarial activity against mid/late trophozoite stage of Plasmodium falciparum 3D7 assessed as reduction in parasitemia at 10 times EC50 administered at synchronized early ring stages and then removed from culture at 2 hrs intervals after 34 hrs paraiste invasion stage and measured till 40 hrs post invasion by SYBR green-based fluorometric analysis; assay type: functional; set-up: scale not given: the % may be the effect or the level left
Method in brief: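 Synchronized early-ring P. falciparum 3D7 treated with about 10×EC50 compound. Compound removed at 2 h intervals starting at t=34 h (trophozoite), then parasites returned to compound-free medium. Maturation through a single ~48 h asexual cycle followed.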

Plasmodium yoelii [12] = experiment: Antimalarial activity against Plasmodium yoelii YM infected in BALB/c mouse assessed as time duration for parasite cure at 5 mg/kg, sc administered QD for 4 days starting at 2 hrs post infection by Giemsa-staining based microscopic analysis; assay type: functional
Method in brief: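 P. yoelii-infected mice, n=3 per group. Subcutaneous injection once daily for 4 days starting at 2 h post infection. Growth inhibition determined at 24 h post treatment by blood-smear microscopy. Cure time taken as the minimum period to cure all mice in the group.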

Plasmodium yoelii [13] = experiment: Antimalarial activity against Plasmodium yoelii YM infected in BALB/c mouse assessed as mouse survival at 5 mg/kg, sc administered QD for 4 days starting at 2 hrs post infection by Giemsa-staining based microscopic analysis; assay type: functional
Method in brief: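 Mice inoculated with 1×106 P. yoelii parasites, then dosed subcutaneously once daily for 4 days starting 2 h post infection. Parasitemia followed by microscopy of blood smears. Survival scored at 40 days post infection in groups of n=3 mice. DMSO-only controls.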

Plasmodium yoelii [14] = experiment: Antimalarial activity against Plasmodium yoelii YM infected in BALB/c mouse assessed as time duration for parasite cure at 10 mg/kg, sc administered QD for 4 days starting at 96 hrs post infection by Giemsa-staining based microscopic analysis; assay type: functional
Method in brief: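 P. yoelii-infected mice, n=3 per group. Subcutaneous injection once daily for 4 days starting at 96 h post infection. Parasitemia followed on blood-smear microscopy, with inhibition measured at 24 h post treatment. Cure time taken as the minimum period to cure all mice; survival recorded at 40 days. DMSO controls included.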

Plasmodium yoelii [15] = experiment: Antimalarial activity against Plasmodium yoelii YM infected in BALB/c mouse assessed as mouse survival at 10 mg/kg, sc administered QD for 4 days starting at 96 hrs post infection by Giemsa-staining based microscopic analysis; assay type: functional
Method in brief: (§3)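 Mice inoculated with 1×106 P. yoelii parasites. Subcutaneous dosing for 4 days starting 96 h post infection, given once daily or twice daily 8 h apart. Parasitemia followed on Giemsa-stained blood smears. Survival recorded at 40 days post infection; groups of n=3. DMSO-only mice served as untreated controls.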

Plasmodium yoelii [16] = experiment: Antimalarial activity against Plasmodium yoelii YM infected in BALB/c mouse assessed as parasite growth inhibition at 10 mg/kg, sc administered BID for 4 days starting at 96 hrs post infection, 8 hrs apart by Giemsa-staining based microscopic analysis; assay type: functional; conditions: read-out: GI
Method in brief: (§4)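 P. yoelii-infected mice, n=3 per group. Subcutaneous injection twice daily, 8 h apart, for 4 days starting at 96 h post infection. Growth inhibition read from blood smears at 24 h post treatment. Cure time taken as the minimum period to cure all mice in the group. DMSO controls included.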

Plasmodium yoelii [17] = experiment: Antimalarial activity against Plasmodium yoelii YM infected in BALB/c mouse assessed as parasite growth inhibition at 30 mg/kg, sc administered BID for 4 days starting at 96 hrs post infection, 8 hrs apart by Giemsa-staining based microscopic analysis; assay type: functional; conditions: read-out: GI; method in brief: as §4
Plasmodium yoelii [18] = experiment: Antimalarial activity against Plasmodium yoelii YM infected in BALB/c mouse assessed as mouse survival at 30 mg/kg, sc administered BID for 4 days starting at 96 hrs post infection, 8 hrs apart by Giemsa-staining based microscopic analysis; assay type: functional; method in brief: as §3
Plasmodium yoelii [19] = experiment: Antimalarial activity against Plasmodium yoelii YM infected in BALB/c mouse assessed as mouse survival at 90 mg/kg, sc administered BID for 4 days starting at 96 hrs post infection, 8 hrs apart by Giemsa-staining based microscopic analysis; assay type: functional; method in brief: as §3
Plasmodium yoelii [20] = experiment: Antimalarial activity against Plasmodium yoelii YM infected in BALB/c mouse assessed as parasite cure level at 10 to 90 mg/kg, ip administered on days 1 post infection by Giemsa-stained microscopic analysis; assay type: functional, organism-based
Method in brief: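 Mice (groups of three) inoculated with 1×10^6 P. yoelii parasites. Single intraperitoneal dose of 10, 30 or 90 mg/kg given 24 h after inoculation. DMSO-only untreated group included. Outcome followed by blood-smear microscopy for cure, with survival scored at 40 days post infection.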

Plasmodium falciparum [21] = experiment: Synergistic antimalarial activity against Plasmodium falciparum in presence of quinine; assay type: functional
Method in brief: (§5)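 In vitro drug interaction analyses with other antimalarials against P. falciparum. Experiments repeated three times; error bars s.e.m.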

Plasmodium falciparum [22] = experiment: Binding affinity to Plasmodium falciparum NDH2 expressed in Escherichia coli BL21 assessed as reduction in NADH Kd by SPR assay
Plasmodium falciparum [23] = experiment: Synergistic antimalarial activity against Plasmodium falciparum in presence of chloroquine; assay type: functional; method in brief: as §5

Cc1c(-c2ccc(Cc3ccc(OC(F)(F)F)cc3)cc2)[nH]c2cccc(F)c2c1=O
pIC50 [1]: 8.01 | pIC50 [2]: 7.50 | pKd [3]: 4.43 | pEC50 (Plasmodium falciparum [4]): 8.23 | pEC50 (Plasmodium falciparum [5]): 8.20 | pEC50 (Plasmodium falciparum [6]): 8.04 | pEC50 (Plasmodium falciparum [7]): 8.25 | pEC50 (Plasmodium falciparum [8]): 8.14 | pEC50 (Plasmodium falciparum [9]): 7.95 | Activity (Plasmodium falciparum [10]): Active | Activity (Plasmodium falciparum [11]): >=50% | Time (Plasmodium yoelii [12]): 28 days | survival at 5 mg/kg (Plasmodium yoelii [13]): 100% | Time (Plasmodium yoelii [14]): 17 days | survival at 10 mg/kg (Plasmodium yoelii [15]): 100% | inhibition in vivo at 10 mg/kg (Plasmodium yoelii [16]): 100% | inhibition in vivo at 30 mg/kg (Plasmodium yoelii [17]): 100% | survival at 30 mg/kg (Plasmodium yoelii [18]): 100% | survival at 90 mg/kg (Plasmodium yoelii [19]): 100% | Activity (Plasmodium yoelii [20]): Active | fractional inhibitory concentration index (FICI) (Plasmodium falciparum [21]): 2.33 | fold change (FC) (Plasmodium falciparum [22]): 7 | fractional inhibitory concentration index (FICI) (Plasmodium falciparum [23]): 1.52
